Rows were chosen to be rich in hits. Some 0.74% of all compounds tested hit in one or more screens of this group.
RGS7-Gao reg: modulates binding of RGS7 to human Galphao | binding response (% of control), % at 10 µM | P09471 | 0.35% of 220,000 active | AID 1439 | Multiplexed bead flow cytometry; actives lie on both sides; in the data active = binding response below about 49% or above about 150%;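 note: fluorescent Galphao held in activated GDP-AlF4 state binding bead-coupled RGS7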
Target sequence (P09471 whole entry, looked up): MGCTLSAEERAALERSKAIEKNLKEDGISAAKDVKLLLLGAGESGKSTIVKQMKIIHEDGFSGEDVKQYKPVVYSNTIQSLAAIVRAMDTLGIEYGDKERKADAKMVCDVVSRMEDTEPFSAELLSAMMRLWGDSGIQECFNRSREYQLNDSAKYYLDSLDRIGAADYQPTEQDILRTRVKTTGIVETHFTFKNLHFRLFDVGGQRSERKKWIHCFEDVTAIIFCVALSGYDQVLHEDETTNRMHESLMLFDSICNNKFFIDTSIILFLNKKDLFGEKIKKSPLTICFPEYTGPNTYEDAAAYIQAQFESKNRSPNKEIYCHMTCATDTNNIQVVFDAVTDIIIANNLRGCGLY
RGS8-Gao reg: regulators of human RGS8-Galphao interaction | AID 1423 | 0.34% of 220,000 active | response (percent of control binding), % at 10 µM | multiplexed bead flow cytometry, RGS8-Galphao binding; actives lie on both sides; in the data active = response below about 60% or above about 140%; inactive = in between;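 note: Galphao activated as the GDP aluminium fluoride complex binding bead-coupled RGS8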
RGS4-Gao reg: human RGS4-Galphao interaction regulation; P09471; Multiplexed bead flow cytometry, RGS4-Galphao binding; actives lie on both sides; binding response (% of control), % at 10 µM; 0.33% of 220,000 active; in the data active = binding response below about 49% or above about 150%; inactive = in between;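 note: fluorescent Galphao activated with aluminum fluoride binding bead-coupled RGS4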
Biofilm kill mix: mixtures killing C. albicans biofilm | C. albicans biofilm persisters + clotrimazole, fluorescence viability; primary screen in compound mixtures of four per well | 0.02% of 120,000 active | inhibition, % at 7.6 µM | AID 1242;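 active = inhibition above 30.3% in the primary screen of four-compound pools, then above 30% when the compound was retested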;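 note: compounds exposed to preformed 24 h biofilms for 48 h; 0% = untreated biofilm control and 100% = clotrimazole plus chlorhexidine kill blank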
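Assay system: C. albicans biofilms / Medium: RPMI/MOPS medium, pH 7.0 / Schedule: biofilm formation 24 h, compound exposure 48 h, 37 °C / Measured by: Alamar Blue fluorescence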
RGS16-Gao: regulators of human RGS16-Galphao interaction; O15492+P09471; bead-based flow cytometry RGS16-Galphao binding, fluorescence; actives lie on both sides; binding response (% of control), % at 10 µM; 0.38% of 220,000 active; AID 1441;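 note: Galphao activated by GDP with aluminum fluoride before binding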
RGS4-Gao HTS: regulators of human RGS4-Galphao interaction | multiplexed bead flow cytometry, RGS–Galpha-o binding | 99% of 1,600 active | RGS4–Galpha-o binding response, % at 10 µM | shares compounds with RGS16-Gao;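 note: fluorescently labeled Galpha-o bound to GDP with aluminium fluoride binding biotinylated RGS beads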
Target sequence (P09471 whole entry, looked up): as above
Target sequence (P49798 whole entry, looked up): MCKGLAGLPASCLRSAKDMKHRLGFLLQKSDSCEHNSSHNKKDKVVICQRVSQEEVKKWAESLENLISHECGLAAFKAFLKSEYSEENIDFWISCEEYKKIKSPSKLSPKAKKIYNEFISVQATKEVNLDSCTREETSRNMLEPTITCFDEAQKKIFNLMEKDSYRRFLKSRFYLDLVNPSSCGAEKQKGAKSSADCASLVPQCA
Biotin-avidin: interferes with biotinylated probe binding to avidin beads | AID 1783 | inhibition, % at 10 µM | shares compounds with RGS16-Gao | 1,700 tested, under 10 active | streptavidin beads, fluorescein-biotin binding, flow cytometry;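 active = inhibition above 50%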;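 note: median green fluorescence of gated singlet beads compared with DMSO control wells; 0% = DMSO wells and 100% = complete loss of bead fluorescence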
RGS8-Gao confirm: confirmation of regulators of human RGS8-Galphao interaction. shares compounds with RGS16-Gao. bead-based flow cytometry RGS8-Galphao binding, fluorescence; actives lie on both sides. binding response (% of control), % at 10 µM. 3% of 1,700 active; in the data active = binding response below about 72% or above about 130%; inactive = in between;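 note: Galphao activated as GDP AlF4 complex before binding bead RGS8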
RGS7-Gao confirm: RGS7-Galphao interaction regulation, single point confirmation. shares compounds with RGS16-Gao. bead-based flow cytometry RGS7-Galphao binding; actives lie on both sides. response (percent of control binding), % at 10 µM. 7.8% of 1,700 active. AID 1837; in the data active = response below about 75% or above about 130%; inactive = in between;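 note: fluorescent Galphao activated with GDP and aluminum fluoride binding bead-coupled RGS7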
RGS16-Gao conf: confirmation of regulators of human RGS16-Galphao interaction; bead-based flow cytometry, RGS16-Galphao binding; actives lie on both sides; response (% of control binding), % at 10 µM; AID 1838; shares compounds with RGS16-Gao; 4% of 1,700 active; in the data active = response below about 74% or above about 130%; inactive = in between;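 note: Galphao activated as the GDP aluminium fluoride complex binding bead-coupled RGS16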
RGS4-Gao confirm: RGS4-Galphao interaction regulation, single point confirmation; shares compounds with RGS16-Gao; RGS4-Galphao binding, multiplexed bead flow cytometry; actives lie on both sides; binding response (% of control), % at 10 µM; 4% of 1,700 active; AID 1840; in the data active = binding response below about 74% or above about 130%; inactive = in between
RGS19-Gao conf: RGS19-Galphao interaction regulation, single point confirmation; shares compounds with RGS16-Gao; bead-based flow cytometry RGS19-Galphao binding; actives lie on both sides; response (percent of control binding), % at 10 µM; 5% of 1,700 active; in the data active = response below about 50% or above about 160%; inactive = in between;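 note: 100% = no compound control and 0% = blank background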
Starred values were filed as active, the others as inactive; [ ] = remark or other dose. Unless noted, the rule behind the calls is not given here.

What do the screens show for `COc1nc(N)c(S(=O)(=O)c2ccccc2)cc1C#N`?
RGS7-Gao reg: 117.2; RGS8-Gao reg: 145.0*[activator]; RGS4-Gao reg: 124.0; RGS16-Gao: 407.4; RGS4-Gao HTS: 124.0*; Biotin-avidin: -1.4; RGS8-Gao confirm: 102.9; RGS7-Gao confirm: 97.7; RGS16-Gao conf: 107.7; RGS4-Gao confirm: 100.0; RGS19-Gao conf: 118.4

Results for CC12CCC(C(=O)Nc3cccc(Cl)c3)(C(Br)C1=O)C2(C)C (stereo unspecified) ?
RGS7-Gao reg: 109.1; RGS8-Gao reg: 105.3; RGS4-Gao reg: 107.4; Biofilm kill mix: 6.9; RGS16-Gao: 115.4

Results for O=C(Nc1ccc(Cl)c(Cl)c1)OCCNC(=O)c1ccncc1 ?
RGS7-Gao reg: inconclusive; RGS8-Gao reg: 81.4; RGS4-Gao reg: 96.1; Biofilm kill mix: -0.1; RGS16-Gao: 104.2; Biotin-avidin: -0.1; RGS8-Gao confirm: 102.5; RGS7-Gao confirm: 106.4; RGS16-Gao conf: 105.3; RGS4-Gao confirm: 103.7; RGS19-Gao conf: 92.3

What do the screens show for `COCCn1c(C)cc(C(=O)COC(=O)c2ccc(Br)o2)c1C`?
RGS7-Gao reg: 95.7; RGS8-Gao reg: 99.3; RGS4-Gao reg: 95.6; Biofilm kill mix: 5.0; RGS16-Gao: 97.6

What do the screens show for `Cc1ccc(C)c(CN2CCNC2=O)c1`?
RGS7-Gao reg: 15.2*; RGS8-Gao reg: 13.3*; RGS4-Gao reg: 20.3*; RGS16-Gao: 7.9*; Biotin-avidin: -0.1; RGS8-Gao confirm: 94.2; RGS7-Gao confirm: 92.3; RGS16-Gao conf: 92.9; RGS4-Gao confirm: 94.6; RGS19-Gao conf: 82.1

How did CCc1ccc2c(c1)c(N=NC1=NC(=O)CS1)c(O)n2C do in these assays?
RGS7-Gao reg: 105.9; RGS8-Gao reg: 104.4; RGS4-Gao reg: 107.1; RGS16-Gao: 100.8

What do the screens show for `CC(=O)Nc1ccc(C(=O)N/C(=C\c2ccccc2)C(=O)Nc2cccc(C(=O)O)c2)cc1`?
RGS7-Gao reg: inconclusive; RGS8-Gao reg: 98.8; RGS4-Gao reg: 96.3; Biofilm kill mix: 19.1; RGS16-Gao: 98.7

How did CCOc1ccc(N(CC(=O)Nc2ccccc2)S(C)(=O)=O)cc1 do in these assays?
RGS7-Gao reg: 85.1; RGS8-Gao reg: 81.4; RGS4-Gao reg: 80.4; RGS16-Gao: -46.0*; RGS4-Gao HTS: 80.4*; Biotin-avidin: -1.1; RGS8-Gao confirm: 98.6; RGS7-Gao confirm: 95.3; RGS16-Gao conf: 95.2; RGS4-Gao confirm: 96.0; RGS19-Gao conf: 99.6

What do the screens show for `O=C(Cn1c2ccccc2c(=O)c2ccccc21)N/N=C/c1cc([N+](=O)[O-])ccc1N1CCCCCC1`?
Biotin-avidin: 1.5; RGS8-Gao confirm: 104.9; RGS7-Gao confirm: 134.7*[activator]; RGS16-Gao conf: 139.5*[activator]; RGS4-Gao confirm: 129.1*[activator]; RGS19-Gao conf: 384.1*[activator]

What do the screens show for `Cc1c(-c2n[nH]c(=S)n2-c2ccc(C(F)(F)F)cc2)nnn1-c1ccccc1`?
RGS7-Gao reg: 101.4; RGS8-Gao reg: 97.0; RGS4-Gao reg: 101.2; Biofilm kill mix: 9.4; RGS16-Gao: 103.0

Results for COC(=O)c1ccc2c(=O)[nH]c(CSc3nnc(C(F)(F)F)n3C)nc2c1 ?
RGS7-Gao reg: 90.2; RGS8-Gao reg: 81.3; RGS4-Gao reg: 90.3; Biofilm kill mix: -2.2; RGS16-Gao: 15.5*; RGS4-Gao HTS: 90.3*; Biotin-avidin: 2.9; RGS8-Gao confirm: 102.8; RGS7-Gao confirm: 100.0; RGS16-Gao conf: 105.9; RGS4-Gao confirm: 104.4; RGS19-Gao conf: 99.6

What do the screens show for `Cc1ccc2cc(CCNS(=O)(=O)c3ccc(F)cc3)c(=O)[nH]c2c1C`?
RGS7-Gao reg: 45.8*; RGS8-Gao reg: 59.7*; RGS4-Gao reg: 54.9; Biofilm kill mix: 16.3; RGS16-Gao: 50.5; RGS4-Gao HTS: 54.9*; Biotin-avidin: 0.4; RGS8-Gao confirm: 99.0; RGS7-Gao confirm: 93.2; RGS16-Gao conf: 97.0; RGS4-Gao confirm: 97.3; RGS19-Gao conf: 102.1

What do the screens show for `COc1ccccc1C(=O)N1CCNC(=O)C1CC(=O)Nc1cccc(C)c1` (stereo unspecified)?
RGS7-Gao reg: 239.6*[activator]; RGS8-Gao reg: 100.8; RGS4-Gao reg: 103.2; RGS16-Gao: 115.1; RGS4-Gao HTS: 103.2*; Biotin-avidin: -3.3; RGS8-Gao confirm: 100.3; RGS7-Gao confirm: 99.6; RGS16-Gao conf: 99.7; RGS4-Gao confirm: 100.6; RGS19-Gao conf: 100.7

How did O=C(NCCOC(=O)c1ccccc1C(=O)OCCNC(=O)c1cccnc1)c1cccnc1 do in these assays?
RGS7-Gao reg: 100.5; RGS8-Gao reg: 100.4; RGS4-Gao reg: 100.3; RGS16-Gao: 99.9

What do the screens show for `Cc1ccc(NC(=O)Nc2ccccc2CC[N+](=O)[O-])cc1`?
RGS7-Gao reg: 118.3; RGS8-Gao reg: 149.2*[activator]; RGS4-Gao reg: 116.5; Biofilm kill mix: 16.3; RGS16-Gao: 270.3; RGS4-Gao HTS: 116.5*; Biotin-avidin: -0.3; RGS8-Gao confirm: 102.6; RGS7-Gao confirm: 100.8; RGS16-Gao conf: 101.8; RGS4-Gao confirm: 102.4; RGS19-Gao conf: 93.9

Results for CCN(CC)C(=O)CN1CCN(c2ncccn2)CC1 ?
RGS7-Gao reg: 122.3; RGS8-Gao reg: 142.0*[activator]; RGS4-Gao reg: 120.2; RGS16-Gao: 270.8; RGS4-Gao HTS: 120.2*; Biotin-avidin: 0.1; RGS8-Gao confirm: 99.8; RGS7-Gao confirm: 85.7; RGS16-Gao conf: 93.2; RGS4-Gao confirm: 95.6; RGS19-Gao conf: 82.8

What do the screens show for `CC(C)(C)NC(=O)C(=O)NNC(=O)c1cccc(F)c1`?
RGS7-Gao reg: 105.1; RGS8-Gao reg: 101.3; RGS4-Gao reg: 100.5; Biofilm kill mix: 12.8; RGS16-Gao: 104.3

Screens deposited in PubChem by several laboratories.
